The nature of test [1]: inhibitors of TNFa-induced NFkB p65 translocation, primary screen, imaging, HUVEC, MLSMR starter and 10KST1 sets (AID 438).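 Also: compound added about 3h40 before a 20 min TNFalpha stimulation.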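 As to inhibition: signal is the nuclear over cytoplasmic p65 intensity ratio per well.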 As to conditions: HUVEC TNFa-induced p65 nuclear translocation; cell count: measured here: nuclei count (cytotoxicity indicator), at 2.08 µM; inhibition: at 2 µM, stronger effect = higher value, 0% TNFa-plus-vehicle, 100% no-TNFa wells.
Test [2] can be described thus: endothelial E-selectin expression blockers – imaging, HUVEC, immunofluorescence, MLSMR starter and 10KST1 sets, primary screen (AID 487;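 active = visually confirmed hit in the image check and inhibition above 20%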;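 as to inhibition: signal is fraction of cell area covered by stained E-selectin grains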;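 as to nuclei count: 100% = median nuclei count of all wells on the same plate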). As to conditions: HUVEC TNFalpha-induced E-selectin immunofluorescence imaging, at 2 µM; inhibition: stronger effect = higher value; nuclei count: measured here: cell number, toxicity.
Test [3] can be described thus: Primary imaging screen for DUSP6 inhibitors that restore phospho-Erk in transfected HeLa cells, chemical complementation (AID 609;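 active = compounds giving at least 50% inhibition in the cell-based MKP-3 phosphatase rescue imaging test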;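 as to inhibition: phospho-Erk level distribution per well compared with pooled transfected vehicle control wells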). As to conditions: HeLa MKP-3 transfected, phospho-Erk imaging KS statistic, at 10 µM, cells stimulated with TPA for 15 min.
Test [4] deals with Dual specificity protein phosphatase 6 (Homo sapiens) (UniProt Q16828). The test is described as above. As to conditions: HeLa MKP-3 transfected, phospho-Erk imaging KS statistic; at 10 µM; stronger effect = higher value; cells stimulated with TPA for 15 min.
Sequence of Dual specificity protein phosphatase 6 (Homo sapiens) (Q16828 whole entry, looked up): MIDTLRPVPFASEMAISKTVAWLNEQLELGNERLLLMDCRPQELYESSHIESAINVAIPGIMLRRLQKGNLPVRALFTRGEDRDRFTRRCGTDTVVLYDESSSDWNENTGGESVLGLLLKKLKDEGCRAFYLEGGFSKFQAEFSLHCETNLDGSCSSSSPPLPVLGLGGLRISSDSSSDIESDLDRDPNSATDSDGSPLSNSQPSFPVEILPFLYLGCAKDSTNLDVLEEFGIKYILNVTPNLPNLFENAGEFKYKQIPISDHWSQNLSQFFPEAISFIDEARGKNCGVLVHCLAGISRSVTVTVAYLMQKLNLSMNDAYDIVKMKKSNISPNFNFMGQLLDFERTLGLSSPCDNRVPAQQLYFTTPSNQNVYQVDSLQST
In test [5] the target is Voltage-gated potassium channel subunit beta-2 (Rattus norvegicus) (UniProt P62483). Kind of test: inhibitors of rat Kvbeta2 reductase activity – biochemical, NADPH fluorescence, primary screen (AID 622;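 active = fluorescence slope higher than the sample average by over 3 SD, cut at about -0.22 in these data, passing the limit was not always enough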;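 also: slope of raw intensity against log time taken from 70 to 1610 s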). The settings on record: recombinant KvBeta, 4-cyanobenzaldehyde reduction, at 10 µM, stronger effect = higher value.
Sequence of Voltage-gated potassium channel subunit beta-2 (Rattus norvegicus) (P62483 whole entry, looked up): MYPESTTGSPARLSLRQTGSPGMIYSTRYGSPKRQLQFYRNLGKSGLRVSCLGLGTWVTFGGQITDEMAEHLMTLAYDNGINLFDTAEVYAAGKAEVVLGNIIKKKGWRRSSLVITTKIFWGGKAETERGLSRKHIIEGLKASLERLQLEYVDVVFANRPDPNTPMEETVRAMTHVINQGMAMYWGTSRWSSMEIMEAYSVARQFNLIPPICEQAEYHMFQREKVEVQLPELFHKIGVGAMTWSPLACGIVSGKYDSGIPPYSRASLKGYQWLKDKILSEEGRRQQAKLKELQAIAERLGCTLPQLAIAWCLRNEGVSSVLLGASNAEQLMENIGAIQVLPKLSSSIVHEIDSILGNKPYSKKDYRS
The target is the same in test [6]. Put plainly: enhancers of rat Kvbeta2 NADPH turnover – biochemical, NADPH fluorescence, primary screen (AID 623;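 active = NADPH fluorescence slope more negative than the mean of all samples by about 3 SD, 99.7% confidence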;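 also: fluorescence intensity change per second fitted from 20 to 320 s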). The settings on record: Recombinant KvBeta, NADPH fluorescence decrease slope, 10 min; at 10 µM; stronger effect = lower value.
Test [7] deals with Alpha-2C adrenergic receptor (Homo sapiens) (UniProt P18825). Put plainly: compounds altering alpha2C-coupled GIRK flux – cell-based, HEK293 alpha2C/GIRK1/2, thallium flux, primary screen (AID 624;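 active = fluorescence slope after compound addition differing from the mean of all screened samples at 99.7% confidence, in either direction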;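 also: slope of fluorescence ratio to pre-addition baseline per second over 15 to 24 s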). The settings on record: thallium flux BTC fluorescence, at 10 µM, actives lie on both sides.
Sequence of Alpha-2C adrenergic receptor (Homo sapiens) (P18825 whole entry, looked up): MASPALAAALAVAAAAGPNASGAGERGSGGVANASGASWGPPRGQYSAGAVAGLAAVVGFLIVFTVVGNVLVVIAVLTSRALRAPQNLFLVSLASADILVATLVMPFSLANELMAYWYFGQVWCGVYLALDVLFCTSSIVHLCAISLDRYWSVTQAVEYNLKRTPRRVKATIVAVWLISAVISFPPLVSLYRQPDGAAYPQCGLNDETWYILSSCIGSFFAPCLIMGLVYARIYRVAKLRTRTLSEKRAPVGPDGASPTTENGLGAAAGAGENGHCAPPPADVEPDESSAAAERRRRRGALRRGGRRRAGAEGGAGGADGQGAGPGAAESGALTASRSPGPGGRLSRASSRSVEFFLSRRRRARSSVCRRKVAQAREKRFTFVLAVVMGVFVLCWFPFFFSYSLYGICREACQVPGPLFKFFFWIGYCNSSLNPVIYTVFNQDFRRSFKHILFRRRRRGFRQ
Test [8] can be described thus: inhibitors of larval lipid processing in zebrafish, primary screen, whole organism, PED6 fluorescence, gall bladder and intestine (AID 686;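 active = a full or partial loss of lipid-probe fluorescence in the fish gall bladder, intestine or both, judged by eye; inactive = no fluorescence loss, or compound toxic to the fish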;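 also: larvae 5 to 7 days old with five fish per well; signal comes from phospholipase A2 cleavage of quenched PED6 carried via bile; overnight exposure to compound and PED6 before scoring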). As to conditions: Zebrafish larvae PED6 lipid processing, fluorescence scoring; screened at 20 µM (by protocol). The gist of the method:
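Doses: 20 µM single dose. Test system: live zebrafish larvae aged 5-7 days, whole organism. Quantity: five larvae per well. Measured by: By-eye fluorescence microscopy. Reagent: ingested quenched lipid PED6 at 100 nM. Read-out: visual per-well fluorescence inhibition score. Times: overnight exposure of larvae to compound plus PED6.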

The nature of test [9]: loss of swimming-algae plug formation – whole organism, Chlamydomonas reinhardtii, WT vs cilia-less mutant, absorbance, 96-well, primary screen (AID 463189;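 active = inhibition at or above 50% relative to wild type and mutant plate controls; inactive = inhibition below 50%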;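 also: 0% = wild type cc124 cells in DMSO and 100% = ciliumless bld1 mutant cells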). The settings on record: Chlamydomonas reinhardtii gravitaxis, OD600 absorbance, 2 days; at 10 µM; stronger effect = higher value.
Setting [10] is: measured here: cell density z-score.
The mark [11] stands for this setting: measured here: nuclear c-Myc green intensity z-score.
Where [12] appears, read: measured here: nuclear pErk red intensity z-score, stronger effect = higher value.

Activity calls are given as the source filed them.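 The calls were made as follows, unless noted: active = inhibition above 20% together with a positive visual image hit; inconclusive = visual image hit but inhibition not above 20%; inactive = no visual image hit.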

This note sets out measurements from PubChem BioAssay.

Usually inhibition stands for the change of the read-out against control, counted positive when it falls. With `CC1(C)Cc2nc(NCCCO)c(C#N)cc2CO1`, in [1], the cell count was determined as 503. For the same molecule, the inhibition in test [1] was -6% (inactive); in test [2], 29.1% (inactive); in [4], -11.9% (inactive); in [9], 5% (inactive). This molecule also showed a nuclei count in [2] of 94.8%. Further, the results for the z-score in [3] (setting [10]), in test [3] (setting [11]) and in test [3] (setting [12]) were -0.759, 0.0263 and -0.295, respectively. In [5], the fluorescence slope was -0.421 (inactive). The NADPH fluorescence slope in [6] was -0.000243 (inactive). The slope in [7] was 0.00519 (inactive). In addition, in test [8], the outcome was inactive.

For `Fc1ccccc1-c1nc(N2CCCCC2)c2ccccc2n1`, in test [1], the cell count came out at 364. Besides, the inhibition in [1] is -8.4% (inactive); in test [2], -149% (inactive); in test [4], 6.04% (inactive); in test [9], 140% (active). In test [2], the nuclei count was 173%. The z-score in test [3] (setting [10]) was 1.66; in test [3] (setting [11]), 0.183; in test [3] (setting [12]), -1.27. For the same molecule, the fluorescence slope in test [5] is -0.447 (inactive). Moreover, the NADPH fluorescence slope in [6] is -5.7e-06 (inactive). The slope in test [7] is 0.00522 (inactive). Besides, in test [8], the result was inactive.

Take `COc1ccc(C2=CC(c3cccc(OC)c3)n3nnnc3N2)cc1` (stereo not given): the cell count in test [1] is 539. Also, the inhibition in test [1] is -14.8% (inactive); in test [2], -119% (inactive); in test [4], 13.7% (inactive); in [9], 6.7% (inactive). For the same molecule, in [2], the nuclei count turned out to be 145%. Moreover, the figures for the z-score in [3] (setting [10]), in test [3] (setting [11]) and in test [3] (setting [12]) were 2.98, -1.71 and -0.495, respectively. Moreover, in test [5], the fluorescence slope was -0.474 (inactive). Further, the NADPH fluorescence slope in [6] was -6.4e-05 (inactive). Further, the slope in test [7] is 0.00383 (inactive). Besides, in test [8], the molecule was called inactive.

Turning to `Cn1c(=O)c2c(nc(SCCN3CCCCC3)n2Cc2ccc(Cl)cc2)n(C)c1=O`, in [1], the cell count amounted to 498. The inhibition in test [1] was -3.7% (inactive); in [2], -203% (inactive); in [4], 21% (inactive); in test [9], 104% (active). Besides, the nuclei count in test [2] worked out at 140%. The results for the z-score in test [3] (setting [10]), in [3] (setting [11]) and in [3] (setting [12]) were 0.51, -0.662 and -1.54, respectively. Besides, the fluorescence slope in test [5] was -0.526 (inactive). Also, the NADPH fluorescence slope in test [6] was -1.5e-05 (inactive). The slope in test [7] was 0.00528 (inactive). Also, the molecule was called inactive in test [8].

In the case of `C=CCc1cccc(/C=N/c2ncn[nH]2)c1O`, the cell count in test [1] was 470. Moreover, the inhibition in test [1] is -9% (inactive); in [2], -90.5% (inactive); in [4], 11.9% (inactive); in test [9] it was -13.3% (inactive). In addition, in test [2], the nuclei count stood at 148%. The z-score is -0.648 in [3] (setting [10]), 0.659 in test [3] (setting [11]) and -0.784 in test [3] (setting [12]). For the same molecule, the fluorescence slope in test [5] is -0.491 (inactive). The NADPH fluorescence slope in [6] was -0.000107 (inactive). In addition, in test [7], the slope was 0.00453 (inactive). In test [8], the molecule was classed as inactive.

For `Cn1c(NCC(O)c2ccccc2)nc2c1c(=O)n(Cc1ccc(Cl)c(Cl)c1)c(=O)n2C` (stereo not given), the cell count in [1] came out at 669. In addition, the inhibition in [1] was -6.1% (inactive); in test [2], -18.3% (inactive); in test [4], 6.04% (inactive); in test [9] it was 75.1% (active). In [2], this molecule displayed a nuclei count of 162%. Further, the z-score in test [3] (setting [10]) was found to be 0.306; in test [3] (setting [11]), 0.44; in test [3] (setting [12]), 1.81. In test [5], the fluorescence slope was -0.518 (inactive). Besides, the NADPH fluorescence slope in [6] is -3.6e-05 (inactive). The slope in test [7] was 0.00441 (inactive). For the same molecule, the outcome in test [8] was inactive.

Take `Cc1c([C@H]2[C@@H](CC#N)C2(C)C)c2ccccc2n1C`: the cell count in test [1] was determined as 637. Also, the inhibition was -3.8% (inactive) in test [1], -51.3% (inactive) in test [2], -6.48% (inactive) in test [4] and 11.5% (inactive) in test [9]. Besides, the nuclei count in [2] is 153%. In addition, the z-score in test [3] (setting [10]) is -0.588; in test [3] (setting [11]), 0.872; in test [3] (setting [12]), 0.83. The fluorescence slope in test [5] was -0.536 (inactive). The NADPH fluorescence slope in test [6] is -9.2e-05 (inactive). In addition, the slope in test [7] was 0.00537 (inactive). In [8], the molecule was classed as inactive.

Consider `N#CCSc1nc2c(cc1C#N)CCCCCC2`, for which the cell count in test [1] amounted to 603. Also, the inhibition was -18.1% (inactive) in test [1], 46.1% (inactive) in test [2], 2.92% (inactive) in test [4] and 19.7% (inactive) in test [9]. The same molecule returned a nuclei count in [2] of 147%. Further, the values for the z-score in [3] (setting [10]), in test [3] (setting [11]) and in [3] (setting [12]) were 0.833, -0.157 and -0.809, respectively. For the same molecule, the fluorescence slope in test [5] is -0.354 (inactive). Besides, the NADPH fluorescence slope in [6] is -8.7e-06 (inactive). The slope in test [7] is 0.0055 (inactive). Further, the result in [8] was inactive.

Consider `CCN1C(=O)CC(N2CCN(c3ccc(OC)cc3)CC2)C1=O` (stereo not given), for which the cell count in [1] was 489. The inhibition was -27.6% (inactive) in test [1], -368% (inactive) in test [2], 16.1% (inactive) in test [4] and 5.49% (inactive) in test [9]. Moreover, in [2], the nuclei count amounted to 154%. The z-score in [3] (setting [10]) is 1.11; in [3] (setting [11]), -0.53; in test [3] (setting [12]) it was -0.692. Further, the fluorescence slope in [5] was -0.537 (inactive). Besides, in test [6], the NADPH fluorescence slope is -6.5e-05 (inactive). Also, the slope in [7] was 0.00497 (inactive). The molecule was classed as inactive in test [8].

Take `COC(=O)c1ccc(C(=O)OC)c(NC(=O)c2cc3ccccc3o2)c1`: the cell count in [1] came out at 641. Moreover, the inhibition was -12.1% (inactive) in test [1], 15.1% (inactive) in [2], 6.51% (inactive) in test [4] and -2.3% (inactive) in [9]. Besides, the nuclei count in test [2] was 175%. The z-score in [3] (setting [10]) was 2.88; in [3] (setting [11]) it was -0.375; in test [3] (setting [12]) it was -1.4. Also, the fluorescence slope in test [5] was -0.377 (inactive). The NADPH fluorescence slope in [6] was -5.2e-05 (inactive). Also, in test [7], the slope is 0.00547 (inactive). Further, the result in test [8] was inactive.
